Only some compounds are listed: those with a hit (about 3.1% of all), similar ones and a draw of the others.
OX1R antag-1 – antagonists of human orexin 1 receptor (OX1R) | Orexin/Hypocretin receptor type 1 (Homo sapiens), O43613 | OX1R-expressing cells, FRET antagonist read-out | inhibition, % at 6.6 µM | actives 1.8% (n = 330,000); in the data active = inhibition mostly above about 38%, no sharp cut-off; inactive = mostly below about 40%;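 also: 0% = agonist challenge alone and 100% = reference antagonist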
GPR7 antag – GPR7 receptor antagonists, primary screen, cell-based, fluorescence, single concentration | Neuropeptides B/W receptor type 1 (Homo sapiens), P48145 | actives 1.1% (n = 290,000) | inhibition, % at 4.4 µM | GPR7-expressing cells, fluorescence antagonist assay; in the data active = inhibition above about 16%, passing the limit was not always enough;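 also: cells stimulated with the agonist NPW; 0% = agonist with vehicle and 100% = vehicle without agonist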
Target sequence (P48145 whole entry, looked up): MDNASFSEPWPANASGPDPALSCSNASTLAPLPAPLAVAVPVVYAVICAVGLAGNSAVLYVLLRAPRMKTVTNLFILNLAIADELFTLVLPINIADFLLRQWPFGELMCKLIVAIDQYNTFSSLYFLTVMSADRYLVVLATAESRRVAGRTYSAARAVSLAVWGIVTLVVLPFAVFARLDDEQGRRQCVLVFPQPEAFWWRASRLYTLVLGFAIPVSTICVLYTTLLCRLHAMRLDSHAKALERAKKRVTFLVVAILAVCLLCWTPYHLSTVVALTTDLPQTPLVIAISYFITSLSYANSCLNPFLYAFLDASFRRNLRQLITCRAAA
GalR3 antagonist – GalR3 antagonists in HEK293 cells, primary screen, cell-based, fluorescence readout; actives 0.44% (n = 360,000); Galanin receptor type 3 (Homo sapiens), O60755; inhibition, % at 3 µM; HEK293 GalR3-CNG cAMP membrane potential fluorescence; galR3 body fused to GalR1 C-terminus;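 active = inhibition above the screen-wide average plus 3 SD, cut at about 13% in these data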;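 also: forskolin and galanin both at EC90 stimulate the cells; cAMP rise reported by CNG channel membrane potential dye signal; 0% = forskolin plus galanin with DMSO and 100% = forskolin alone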
Target sequence (O60755 1-299 limits assumed): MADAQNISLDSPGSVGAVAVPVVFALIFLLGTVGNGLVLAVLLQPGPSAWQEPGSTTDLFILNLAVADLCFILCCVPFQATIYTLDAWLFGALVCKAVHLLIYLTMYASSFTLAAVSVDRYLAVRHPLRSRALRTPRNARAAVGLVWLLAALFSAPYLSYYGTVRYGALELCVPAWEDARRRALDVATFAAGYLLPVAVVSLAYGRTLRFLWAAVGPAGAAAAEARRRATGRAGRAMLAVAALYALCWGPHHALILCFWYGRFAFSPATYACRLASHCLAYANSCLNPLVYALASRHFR
CHO parental Ca – ATP-evoked calcium signal inhibitors, parental CHO, primary screen, counter-screen for OX1R antagonist project, cell-based, fluorescence, Fluo-8 calcium dye | parental CHO-K1, ATP-induced calcium, Fluo-8 fluorescence | inhibition, % at 5.6 µM | actives 0.63% (n = 330,000) | AID 463079, 2010;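 active = inhibition above that plate's mean sample inhibition plus 3 SD, cut at about 26% in these data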;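 also: 0% = ATP-challenged DMSO wells and 100% = DMSO wells without ATP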
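Material – parental CHO cells · Reagent – ATP stimulus · Compound – single nominal dose of 5.6 µM per compound · Detection – Fluo-8 fluorescence · Read-out basis – percent inhibition of calcium signal · Controls – ATP-challenged DMSO wells low, unchallenged DMSO wells high · Repeats – no replicates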
OX1R antag-2 – OX1R (HCRTR1) antagonists, primary screen, fluorescence, CHO/OX1R cells, Fluo-8 calcium, orexin A; Orexin/Hypocretin receptor type 1 (Homo sapiens), O43613; Fluo-8 calcium fluorescence; inhibition, % at 5 µM; actives 0.43% (n = 330,000); AID 434989, 2010;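 active = inhibition above its plate's threshold, mean inhibition of all tested compounds on the plate plus 3 SD, cut at about 37% in these data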;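 also: 0% = orexin A challenge wells and 100% = SB-334867-A antagonist wells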
OX1R HTRF conf – OX1R (HCRTR1) antagonists, confirmation, cell-based, HTRF | shares compounds with OX1R antag-1 | actives 49% (n = 1,800) | inhibition, % at 6.6 µM | AID 492964, 2010 | OX1R-expressing cells, HTRF antagonist assay; in the data active = inhibition above about 55%;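 also: CHO cells expressing OX1R stimulated with orexin A at about EC80; 0% = agonist challenge alone and 100% = reference antagonist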
CHO-K1 HTRF cnt – signal inhibition in parental CHO-K1 cells, counter-screen for OX1R antagonist project, cell-based, HTRF | shares compounds with OX1R antag-1 | HTRF counterscreen | inhibition, % at 6.6 µM | actives 48% (n = 1,800) | AID 493232, 2011; in the data active = inhibition above about 17%;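 also: 0% = agonist challenge with vehicle and 100% = vehicle alone without agonist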
* = called active by the depositor; · = no result given.

SMILES | OX1R antag-1 | GPR7 antag | GalR3 antagonist | CHO parental Ca | OX1R antag-2 | OX1R HTRF conf | CHO-K1 HTRF cnt
COc1ccccc1-n1c(CNC(=O)c2ccc(S(=O)(=O)N3CCCCC3)cc2)n[nH]c1=S | 10 | -19 | 3 | -7 | 10 | · | ·
O=C(c1ccco1)N1CCN(C(=O)C2CCN(S(=O)(=O)c3cccc4nsnc34)CC2)CC1 | 100* | 0 | -4 | -3 | -10 | 30 | 47*
CC(=O)Nc1ccc(NC(=O)C(C)OC(=O)CCCOc2ccc(Cl)c(C)c2)cc1 (stereo unspecified) | 85* | -19 | -2 | -6 | 20 | 78* | 6
CN(C)CCNC(=O)C(=O)NCC1OCCN1S(=O)(=O)c1ccc([N+](=O)[O-])cc1 (stereo unspecified) | 89* | -8 | 0 | -7 | -1 | 41 | 60*
O=C(/C=C/c1ccc([N+](=O)[O-])cc1)NCc1cccnc1 | 104* | 14 | -4 | 3 | -3 | 35 | 36*
O=Cc1ccccc1-n1cccn1 | 0 | 1 | -5 | -7 | -11 | · | ·
O=C(NCCc1ccccc1)C(c1cccs1)N(C(=O)c1csnn1)C1CC1 (stereo unspecified) | 16 | 0 | -5 | -11 | -33 | · | ·
CC(=O)Nc1ccc2c3c(cccc13)C(=O)N(c1ccccc1)C2=O | 110* | -12 | -8 | 1 | -13 | 41 | 63*
COC(=O)CCN(C(=O)c1ccc([N+](=O)[O-])cc1)c1ccccn1 | 34 | -2 | -1 | -35 | -71 | · | ·
O=C(CCS(=O)(=O)c1cccc2nsnc12)NCc1ccccc1 | 120* | -15 | -2 | -17 | -26 | 40 | 39*
COc1ccc(NC(=O)c2cc3ccc(O)cc3o/c2=N\O)cc1 | 85* | 14 | -12 | -2 | 9 | 76* | 9
COc1ccc(S(=O)(=O)Nc2c(O)ccc3ccccc23)cc1OC | 77* | · | -3 | -6 | 4 | 72* | 7
CCc1nnc(N/N=C/c2cccs2)n1N | 84* | -7 | -1 | -6 | 12 | 20 | 14
O=[N+]([O-])c1ccc(N2CCCCC2)s1 | 101* | -6 | -6 | -13 | -4 | 39 | 70*
O=S(=O)(CCN1CCSCC1)c1ccccc1 | -1 | -12 | -6 | 7 | -3 | · | ·
CCOC(=O)CC1ON(C)C(=O)N1c1ccc([N+](=O)[O-])cc1 (stereo unspecified) | 101* | 4 | 1 | -3 | -11 | 26 | 17
Cc1ccnc(N2C(=O)c3cccc4c([N+](=O)[O-])ccc(c34)C2=O)c1 | 107* | 13 | 10 | 9 | 12 | 48 | 73*
Cc1nn(-c2ccccc2)c(C)c1/C=N/NC(=O)c1cc(-c2ccc(Br)s2)[nH]n1 | 11 | -12 | -1 | -16 | -22 | · | ·
COc1ccccc1NC(=O)C1CCCN(S(=O)(=O)c2cccc3nsnc23)C1 (stereo unspecified) | 52 | -7 | -4 | -28 | -21 | · | ·
O=C(NCC(c1cccs1)N1CCOCC1)c1cc([N+](=O)[O-])cc([N+](=O)[O-])c1 (stereo unspecified) | 112* | 6 | 1 | -6 | -9 | 39 | 58*
C/C(=N\Nc1ccc([N+](=O)[O-])cc1)c1ccc(C#N)cc1 | 18 | -13 | -5 | 14 | -4 | · | ·
Cn1c(SCCCC(=O)c2ccc(F)cc2)nnc1-c1ccncc1 | 16 | 9 | -3 | -8 | -9 | · | ·
CCn1c2ccccc2c2cc(NC(=O)c3ccco3)ccc21 | 77* | 0 | -3 | -24 | 18 | 52 | 16
O=C(COc1ccc(S(=O)(=O)N2CCCC2)cc1)NCc1cccnc1 | 8 | -8 | -4 | -9 | -12 | · | ·
COc1ccc(NC(=S)Nc2ccc3nsnc3c2)cc1 | 88* | 8 | -11 | -15 | -28 | 44 | 40*
SMILES | OX1R antag-1 | GPR7 antag | GalR3 antagonist | CHO parental Ca | OX1R antag-2 | OX1R HTRF conf | CHO-K1 HTRF cnt
NS(=O)(=O)c1ccc(N=Cc2c(O)c3ccccc3oc2=O)cc1 | 77* | -7 | -3 | -5 | -15 | 21 | -11
O=C(CSc1nnc2ccccn12)NNC(=O)c1ccc([N+](=O)[O-])cc1 | 97* | -13 | -5 | -9 | -6 | 35 | 36*
CC(C)C[C@@H]1NC(=O)[C@@H]2CSCCS(=O)(=O)N2C1=O | · | · | -2 | · | · | · | ·
Cc1cccn2c(=O)c3cc(C#N)c(=N)n(CCCN4CCOCC4)c3nc12 | 144* | -12 | 2 | -16 | -67 | 40 | 64*
COc1cc(=O)[nH]c(SCC(=O)Nc2nc3c(s2)CCCC3)n1 | 6 | 1 | -7 | -4 | -13 | · | ·
O=C(NCCc1ccccc1)[C@@H]1CC=C[C@@H]2CCN(Cc3ccccc3)C(=O)[C@@H]21 | 79* | · | 3 | -14 | 13 | 89* | 7
COc1cccc(C(=O)N(Cc2nc(-c3cccc(C)c3)no2)C(C)C)c1OC | 81* | -12 | -1 | -13 | 11 | 69* | -9
Cc1ccsc1C(=O)N(C)CC(=O)Nc1ccccc1Br | · | · | -2 | · | · | · | ·
COc1ccc(NC(=O)CNc2cccc(S(=O)(=O)N3CCCCCC3)c2)c([N+](=O)[O-])c1 | 6 | · | -3 | -28 | -18 | · | ·
Cc1cccc(-c2nnc(SCC(=O)c3ccc(O)cc3O)n2C)c1 | 8 | 6 | -8 | -16 | -19 | · | ·
O=S(=O)(NCc1ccccn1)c1cccc2nsnc12 | 85* | -13 | 3 | -10 | -4 | 31 | 43*
O=C(N[C@@H](Cc1cccnc1)C(=O)N1CCC[C@H]1C(=O)NCCc1ccccc1Cl)c1ccco1 | · | · | -6 | · | · | · | ·
COc1ccc(/C=N/N2C(=N)SCC2=O)cc1 | 13 | -14 | -5 | -9 | -17 | · | ·
O=C(CCC(F)(F)F)N1CCCC(N2CCN(c3cccc(Cl)c3)CC2)C1 (stereo unspecified) | 21 | 5 | -11 | -20 | -33 | · | ·
CCOC(=O)CSc1nc2ccc(NC(=O)CSc3nnnn3Cc3ccccc3)cc2s1 | 12 | 1 | -11 | 5 | 7 | · | ·
CCN1CCN(C(c2cccnc2)c2c(NC(=O)c3ccco3)sc(C)c2C)CC1 (stereo unspecified) | 5 | · | -4 | -5 | -15 | · | ·
Cn1cc([N+](=O)[O-])c(C(=O)NNC(=O)c2ccc([N+](=O)[O-])cc2)n1 | 98* | -7 | 1 | -14 | -1 | 43 | 53*
O=C(Oc1ccc(C(=S)N2CCOCC2)cc1)c1ccccc1F | 26 | 23 | -7 | -10 | 3 | · | ·

Compound activity as filed in PubChem.
